# Bioassay records (PubChem BioAssay)
# VIM-2 inhibitor: inhibitors of Pseudomonas aeruginosa VIM-2 metallo-beta-lactamase; purified VIM-2, nitrocefin hydrolysis, epi-absorbance fluorescence; inhibition, % at 5.6 µM; actives 0.89% (n = 290,000);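 active means inhibition above the mean of all tested compounds plus 3 SD, cutoff set per screening run, cut at about 7.5% in these data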;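 further: red hydrolysis product quenches plate fluorescence so inhibitors raise well fluorescence; 0% = enzyme with DMSO and 100% = DMSO without enzyme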
# MEKK2mut PB1 HTS: signal of MEK5 binding to mutant human MEKK2 PB1 domain; percent response, % at 10 µM; bead flow cytometry, Alexa488-MEK5 binding to MEKK2 mutant; actives 0.35% (n = 290,000); in the data active means percent response above about 24%, passing the limit was not always enough
# MEKK3 PB1 HTS: modulators (inhibitors or enhancers) of MEK5 binding to human MEKK3 PB1 domain; actives 1.4% (n = 290,000); AID 1529; bead-based flow cytometry, Alexa488-MEK5 binding to MEKK3; actives lie on both sides; 0 = blocked by unlabeled MEK5, 100 = vehicle; binding response (% of control), % at 10 µM;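 active means binding response more than 3 SD above or below the average of its plate-row segment, actives on both sides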;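 further: Alexa488 bead fluorescence after subtracting the streptavidin-only scavenger bead signal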
# Target sequence (Q99759 whole entry, looked up, the tested form may be a part): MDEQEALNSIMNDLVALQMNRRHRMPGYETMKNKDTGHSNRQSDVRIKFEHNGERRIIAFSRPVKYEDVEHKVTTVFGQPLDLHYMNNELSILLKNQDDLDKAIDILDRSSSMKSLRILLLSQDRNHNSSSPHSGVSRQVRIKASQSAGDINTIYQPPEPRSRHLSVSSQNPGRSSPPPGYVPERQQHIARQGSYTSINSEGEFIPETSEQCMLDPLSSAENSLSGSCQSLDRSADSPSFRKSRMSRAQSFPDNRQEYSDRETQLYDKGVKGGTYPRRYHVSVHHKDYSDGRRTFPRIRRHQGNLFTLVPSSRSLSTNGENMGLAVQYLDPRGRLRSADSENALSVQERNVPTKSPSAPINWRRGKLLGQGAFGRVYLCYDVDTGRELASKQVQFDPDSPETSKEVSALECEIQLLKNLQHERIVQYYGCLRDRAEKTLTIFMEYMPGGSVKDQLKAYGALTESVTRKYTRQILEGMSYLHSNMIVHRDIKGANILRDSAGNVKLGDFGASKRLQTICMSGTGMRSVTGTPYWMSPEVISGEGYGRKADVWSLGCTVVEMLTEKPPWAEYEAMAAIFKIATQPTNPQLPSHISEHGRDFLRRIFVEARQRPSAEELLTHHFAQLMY
# MEKK2wt PB1 HTS: raises or lowers MEK5 binding to wildtype human MEKK2 PB1 domain. binding response (% of control), % at 10 µM. bead flow cytometry, Alexa488-MEK5 binding to MEKK2 WT; actives lie on both sides. actives 1.1% (n = 290,000); in the data active means binding response below about 67% or above about 130%
# IMP-1 inhibitor: blocks Pseudomonas aeruginosa IMP-1 metallo-beta-lactamase | purified IMP-1, nitrocefin hydrolysis, epi-absorbance fluorescence | inhibition, % at 5.6 µM | actives 0.45% (n = 290,000) | AID 1556;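 active means inhibition above the mean plus 3 SD of all compounds in the same screening run, cut at about 4.5% in these data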;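 further: 0% = IMP-1 with DMSO and 100% = DMSO wells lacking enzyme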
#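 system = purified recombinant IMP-1 beta-lactamase | amount = 0.2 nM IMP-1, as dispensed | medium = HEPES buffer pH 7.1 with ZnSO4 and Brij 35 | times = 25 °C, 15 min preincubation, 25 min reaction | detection = plate fluorescence quenching by hydrolysis product, ex 480/em 530 nm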
# MEKK2wt confirm: raises or lowers MEK5 binding to wildtype human MEKK2, retest. shares compounds with MEKK3 PB1 HTS. bead flow cytometry, Alexa488-MEK5 binding to MEKK2 WT; actives lie on both sides. binding response (% of control), % at 10 µM. actives 2.4% (n = 5,900); in the data active means binding response below about 16% or above about 210%; inactive means in between
# MEKK2mut confirm: signal of MEK5 binding to mutant human MEKK2, retest | AID 1893 | percent response, % at 10 µM | shares compounds with MEKK3 PB1 HTS | bead flow cytometry, Alexa488-MEK5 binding to MEKK2 mutant | actives 2% (n = 5,900); in the data active means percent response mostly above about 71%, no sharp cut-off; inactive means mostly below about 38%;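 further: higher means compound restores mutant binding toward wildtype level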
# MEKK3 confirm: MEKK3-MEK5 PB1 inhibition, single concentration confirmation; binding response (% of control), % at 10 µM; AID 1894; actives 1.8% (n = 5,900); shares compounds with MEKK3 PB1 HTS; bead flow cytometry, Alexa488-MEK5 binding to MEKK3; hits give low values;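 active means binding response below 72% of control, or above a set upper limit, though filed actives all read lower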;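 further: 100% = DMSO only wells and 0% = binding blocked by excess unlabeled MEK5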
# The depositor's hits bear a star; x = no result given; [ ] = remark or other dose. In the library only some 3.4% were active in any assay of this set; here they are far more common.
SMILES,VIM-2 inhibitor,MEKK2mut PB1 HTS,MEKK3 PB1 HTS,MEKK2wt PB1 HTS,IMP-1 inhibitor,MEKK2wt confirm,MEKK2mut confirm,MEKK3 confirm
CCCCCCc1cc2cc(C(=O)NC)c(=N)oc2cc1O,1,3,110,103,1,x,x,x
CCN(CC)CCn1c(SCC(=O)Nc2cccc(OC)c2)nc2c(sc3ccccc32)c1=O,-1,2,107,174*,-2,163,34,106
COc1ccc(-c2nc(SC(CC(=O)NCc3ccccc3)c3ccc(OC)c(OC)c3)n[nH]2)cc1 (configuration not stated),-4,0,128*,101,-2,94,-9,94
O=C(O)C1CC=CCC1C(=O)Nc1ccc(Oc2ccc(Cl)cc2)cc1 (configuration not stated),-2,-4,93,91,-1,x,x,x
Cc1nc2c(C)cccc2cc1C(=O)N/N=C/c1cccc([N+](=O)[O-])c1,-3,3,104,102,-6,x,x,x
COc1ccccc1NC(=O)Nc1cccc(NC(C)=O)c1,-3,16,110,109,-3,x,x,x
Cn1cc(CN2CCCC(CO)(Cc3cccc(Cl)c3)C2)cn1 (configuration not stated),-3,7,103,112,-2,x,x,x
Cc1ncoc1C(=O)Nc1ncc([N+](=O)[O-])s1,-3,1,100,100,-1,x,x,x
CC(C)c1nc2ccc(Br)cn2c1NC1CCCC1,-1,49,129*,123,-2,99,-2,100
N#Cc1cccc(NC(=O)CC2CCCCC2)c1,-6,-34,100,-3.0*[inhibitor],-4,97,-1,101
Nc1ccc2nc(SCC(=O)Nc3ccc(N4CCOCC4)c(Cl)c3)sc2c1,-3,1,135*,106,-6,98,-4,101
Cc1ccc(-c2cc(C(=O)Nc3ccc(S(=O)(=O)N4CC(C)OC(C)C4)cc3)[nH]n2)c(O)c1 (configuration not stated),-3,13,110,101,-1,x,x,x
C(=C\c1nc(N2CCCCCC2)c2ccccc2n1)/c1ccccc1,-3,17,100,144*,0,154,19,108
Cc1ccc2c(c1)nnn2C1CCN(CC(=O)N(c2ccccc2)c2ccccc2)CC1,-1,-14,90,88,-2,x,x,x
COCCNC(=O)c1cn(C)c2ccccc2c1=O,1,-14,70*[inhibitor],74,-1,98,-8,96
COc1cc(/C=C2/SC(=S)N(Cc3ccccc3)C2=O)ccc1OCC(=O)O,-6,-1,99,81,-2,x,x,x
O=C(NCCCn1ccnc1)c1noc2c1CCc1ccccc1-2,-1,-5,83,93,-4,x,x,x
COc1cc(CNc2ccc(O)cc2)cc(Br)c1OCc1ccccc1,-3,0,101,111,-3,x,x,x
CCC(C)NC(=O)C1CCN(S(=O)(=O)N2CCCC2)CC1 (configuration not stated),-2,-20,1.0*[inhibitor],-3.0*[inhibitor],-3,98,-4,100
CN(C)c1nc(NCc2ccccc2)nc(N/N=C/c2cccc(Br)c2)n1,-3,15,108,139*,-3,125,13,106
COc1ccc(-c2nn(C)c(=O)c3ccccc23)cc1NS(C)(=O)=O,5,7,104,103,-2,x,x,x
O=C(c1ccccc1)c1ccc(Oc2ncccn2)cc1,-2,-17,0.0*[inhibitor],-1.0*[inhibitor],-3,103,2,101
Fc1ccccc1-c1nc(NCc2ccco2)c2ccccc2n1,-6,-3,93,99,-1,x,x,x
CCOC(=O)c1cnn(CCOC(=O)C2CC2)c1NC(=O)C1CC1,-2,9,103,102,-3,x,x,x
Cc1c(C(=O)NNS(=O)(=O)c2ccccc2)sc(=S)n1C,0,0,139*,113,-3,97,-5,102
SMILES,VIM-2 inhibitor,MEKK2mut PB1 HTS,MEKK3 PB1 HTS,MEKK2wt PB1 HTS,IMP-1 inhibitor,MEKK2wt confirm,MEKK2mut confirm,MEKK3 confirm
COc1ccc(C(=O)CSc2nnn(-c3cccc(NC(C)=O)c3)n2)cc1,0,0,98,96,-2,x,x,x
C#CCOCCOCCOCCNc1nc(N2CCN(C(=O)[C@H]([C@@H](C)CC)n3cc([C@@H](N)CO)nn3)CC2)nc(N2CCN(C(=O)[C@H]([C@@H](C)CC)n3cc([C@@H](N)CC(C)C)nn3)CC2)n1,-1,27,112,139*,-1,115,6,101
Oc1ccc2ccccc2c1CN1CCN(C/C=C/c2ccccc2)CC1,-3,25*,117,140*,-1,122,13,104
CCOC(=O)c1ccc(N/C=C\C(=O)c2cccc(OC)c2)cc1,-1,1,201*,114,-3,107,6,103
O=C(O)CC1SC(=Nc2ccc(O)cc2)NC1=O (configuration not stated),-5,0,112,104,-3,x,x,x
CCN(CC)CCOC(=O)c1ccc(N/C=C(/C#N)c2nc(-c3cccc(OC)c3)cs2)cc1,-2,-14,31*[inhibitor],93,-4,78,-38,26*
CCOc1ccccc1N1CCN(C(=S)NCc2ccco2)CC1,-2,-1,64*[inhibitor],92,-3,107,5,107
Cc1c(C(=O)NC(=S)Nc2ccc(NC(=O)c3cccs3)cc2)cccc1[N+](=O)[O-],-1,-1,100,97,-2,x,x,x
O=C(CSc1n[nH]c(=O)n1Cc1ccco1)c1ccc(F)cc1,0,28,131*,133,-3,108,6,104
S=C(Nc1ccc(Br)cc1)N1CCCC1,-1,0,131*,113,-3,102,-4,102
Cc1ccc(NC(=S)NNC(=O)c2ccc(N3CCOCC3)c([N+](=O)[O-])c2)cc1Cl,-3,-1,99,92,-4,x,x,x
C#CCOCCOCCOCCNc1nc(N2CCN(C(=O)[C@H](CCCCN)n3cc([C@@H](N)CC(C)C)nn3)CC2)nc(N2CCN(C(=O)[C@H](Cc3ccc(O)cc3)n3cc([C@@H](N)CC(C)C)nn3)CC2)n1,-2,38,109,151*,-2,140,20,106
CCOC(=O)c1c(C)[nH]c(C)c1C(=O)CSc1nc2ccccc2n1CCOC,-1,9,104,110,-4,x,x,x
COc1ccc(NC(=S)N2CCCC2)cc1,-3,-1,59*[inhibitor],91,-4,99,-5,93
CCN(CC)c1ccc(/C=N/N(c2ccccc2)c2ccccc2)c(O)c1,-2,4,101,101,-3,x,x,x
CCN(CC)S(=O)(=O)c1cccc(NC(=O)Nc2cccc(C(F)(F)F)c2)c1,-3,20,102,219*,-4,183,45,104
Cc1ccc(SCCNC(=O)/C=C/c2ccc([N+](=O)[O-])cc2)cc1,-3,-7,0.0*[inhibitor],1.0*[inhibitor],-2,99,3,102
